In ChEMBL document CHEMBL4385610, “Selective Inhibition of Histone Deacetylase 10: Hydrogen Bonding to the Gatekeeper Residue is Implicated” (J Med Chem, 2019):
Calls of active or inactive are those of the source. The calls are words filed in the database; no cut-off is given here.

Legend:
[1] = biological target: T1, Polyamine deacetylase HDAC10 (Homo sapiens, UniProt Q969S8); experiment: Inhibition of tubastatin-Alexa647-tracer binding to recombinant GST-tagged HDAC10 (unknown origin) measured after 1 hr by TR-FRET assay
T1 sequence (Q969S8 whole entry): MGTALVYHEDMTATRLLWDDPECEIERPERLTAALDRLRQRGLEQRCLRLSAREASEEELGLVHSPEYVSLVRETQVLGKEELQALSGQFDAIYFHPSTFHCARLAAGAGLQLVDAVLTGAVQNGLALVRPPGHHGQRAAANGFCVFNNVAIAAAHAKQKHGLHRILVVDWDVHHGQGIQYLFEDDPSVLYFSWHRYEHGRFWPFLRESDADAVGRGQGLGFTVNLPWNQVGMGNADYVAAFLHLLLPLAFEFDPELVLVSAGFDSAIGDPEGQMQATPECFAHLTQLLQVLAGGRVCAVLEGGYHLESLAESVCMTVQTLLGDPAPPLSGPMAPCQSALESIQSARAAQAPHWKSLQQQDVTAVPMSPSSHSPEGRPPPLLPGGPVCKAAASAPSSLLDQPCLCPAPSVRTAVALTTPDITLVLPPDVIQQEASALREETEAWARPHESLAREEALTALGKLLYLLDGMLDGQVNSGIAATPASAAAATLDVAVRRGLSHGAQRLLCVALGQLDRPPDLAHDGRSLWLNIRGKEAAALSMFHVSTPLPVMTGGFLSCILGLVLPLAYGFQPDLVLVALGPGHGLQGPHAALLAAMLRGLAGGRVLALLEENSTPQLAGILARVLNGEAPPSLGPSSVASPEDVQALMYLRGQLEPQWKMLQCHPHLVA

[2] = biological target: T1, Polyamine deacetylase HDAC10; experiment: Inhibition of dye-labeled tracer binding to HDAC10 (unknown origin) transfected in human HeLa cells measured after 2 hrs by nano-luciferase reporter gene-based BRET assay; type: cell-based
[3] = biological target: T2, Protein deacetylase HDAC6 (Homo sapiens, UniProt Q9UBN7); experiment: Inhibition of dye-labeled tracer binding to HDAC6 (unknown origin) transfected in human HeLa cells measured after 2 hrs by nano-luciferase reporter gene-based BRET assay; type: cell-based
T2 sequence (Q9UBN7 whole entry): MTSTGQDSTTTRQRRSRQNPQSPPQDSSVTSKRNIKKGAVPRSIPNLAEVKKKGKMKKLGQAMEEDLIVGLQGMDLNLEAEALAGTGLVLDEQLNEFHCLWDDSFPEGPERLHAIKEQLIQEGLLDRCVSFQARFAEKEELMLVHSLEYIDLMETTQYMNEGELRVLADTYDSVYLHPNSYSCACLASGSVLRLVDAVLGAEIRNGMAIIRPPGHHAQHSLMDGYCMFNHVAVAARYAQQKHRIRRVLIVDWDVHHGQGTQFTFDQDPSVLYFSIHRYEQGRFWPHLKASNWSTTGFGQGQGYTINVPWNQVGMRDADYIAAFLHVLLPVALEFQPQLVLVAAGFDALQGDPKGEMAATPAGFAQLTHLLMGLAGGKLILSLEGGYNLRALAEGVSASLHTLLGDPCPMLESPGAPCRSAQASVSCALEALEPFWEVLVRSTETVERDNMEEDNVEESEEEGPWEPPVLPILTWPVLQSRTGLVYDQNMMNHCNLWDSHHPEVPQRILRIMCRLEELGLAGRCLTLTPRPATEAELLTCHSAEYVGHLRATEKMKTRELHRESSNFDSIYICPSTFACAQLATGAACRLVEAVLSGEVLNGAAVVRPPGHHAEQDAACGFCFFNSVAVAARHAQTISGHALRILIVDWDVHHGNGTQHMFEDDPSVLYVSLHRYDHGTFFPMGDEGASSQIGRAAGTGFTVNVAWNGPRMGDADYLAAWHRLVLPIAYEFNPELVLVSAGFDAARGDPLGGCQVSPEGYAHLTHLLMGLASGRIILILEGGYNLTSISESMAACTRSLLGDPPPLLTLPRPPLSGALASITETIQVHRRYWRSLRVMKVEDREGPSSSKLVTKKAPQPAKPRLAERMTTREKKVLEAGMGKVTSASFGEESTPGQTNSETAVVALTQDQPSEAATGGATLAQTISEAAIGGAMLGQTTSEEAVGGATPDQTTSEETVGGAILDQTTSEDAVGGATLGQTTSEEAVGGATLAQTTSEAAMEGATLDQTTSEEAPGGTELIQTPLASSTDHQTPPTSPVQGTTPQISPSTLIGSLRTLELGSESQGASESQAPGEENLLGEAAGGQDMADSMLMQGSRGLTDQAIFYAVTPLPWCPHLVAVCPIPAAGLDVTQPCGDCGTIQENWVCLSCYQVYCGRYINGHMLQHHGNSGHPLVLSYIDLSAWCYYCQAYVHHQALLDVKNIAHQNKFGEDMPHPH
Outline: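 Live-cell target engagement by BRET: cells overexpressing nano-luciferase-tagged HDAC6 or HDAC10 are given a dye-labelled tracer and the nano-luciferase substrate, and a competing binder disrupts BRET. pIC50 comes from pooled data of two biological replicates, each run in triplicate. The selectivity fold is taken from the HDAC10 and HDAC6 BRET values.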

Histone deacetylase 1 = Histone deacetylase 1 (Homo sapiens, UniProt Q13547); experiment: Inhibition of recombinant full-length C-terminal FLAG-fused/His-tagged human HDAC1 expressed in baculovirus infected Sf9 insect cells measured after 40 mins by HDAC-Glo1/2 luminescent assay
Histone deacetylase 2 = Histone deacetylase 2 (Homo sapiens, UniProt Q92769); experiment: Inhibition of recombinant full-length C-terminal His-tagged human HDAC2 expressed in baculovirus infected Sf9 insect cells measured after 40 mins by HDAC-Glo1/2 luminescent assay; type: cell-based
[4] = biological target: Histone deacetylase 3/Nuclear receptor corepressor 2 (HDAC3/NCoR2) (Homo sapiens, UniProt O15379); experiment: Inhibition of human recombinant full length C-terminal His-tagged HDAC3 (1 to 428 residues)/N-terminal GST-tagged NCOR2 (395 to 489 residues) expressed in baculovirus infected insect cells measured after 40 mins by HDAC-Glo1/2 luminescent assay
Histone deacetylase 8 = biological target: T3, Histone deacetylase 8 (Homo sapiens, UniProt Q9BY41); experiment: Inhibition of recombinant human full length C-terminal His-tagged HDAC8 expressed in baculovirus infected insect cells measured after 40 mins by HDAC-Glo1/2 luminescent assay
T3 sequence (Q9BY41 whole entry): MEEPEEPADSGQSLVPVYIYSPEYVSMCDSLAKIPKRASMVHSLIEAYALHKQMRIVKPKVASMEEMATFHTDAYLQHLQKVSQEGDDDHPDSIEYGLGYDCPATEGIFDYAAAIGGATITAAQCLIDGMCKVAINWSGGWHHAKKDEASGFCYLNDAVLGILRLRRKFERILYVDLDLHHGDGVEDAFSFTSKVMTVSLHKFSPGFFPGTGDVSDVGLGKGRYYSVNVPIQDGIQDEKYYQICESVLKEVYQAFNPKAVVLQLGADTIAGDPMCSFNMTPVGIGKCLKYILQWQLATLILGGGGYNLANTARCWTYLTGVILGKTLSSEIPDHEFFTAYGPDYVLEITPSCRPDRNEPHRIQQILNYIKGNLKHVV

[5] = biological target: T4, Protein deacetylase HDAC6 (Homo sapiens) (UniProt Q9UBN7); experiment: Inhibition of HDAC6 in human BE(2)-C cells assessed as increase in tubulin acetylation at 10 uM measured after 24 hrs by Western blot analysis; type: cell-based
T4 sequence (whole entry): T2 sequence (Q9UBN7 whole entry)
Outline: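 In the neuroblastoma BE(2)-C line, HDAC6 inhibition is read as tubulin acetylation by Western blot, comparing acetylated tubulin with total tubulin.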

Sequence of Histone deacetylase 2 (Q92769 whole entry, the tested form may be a part): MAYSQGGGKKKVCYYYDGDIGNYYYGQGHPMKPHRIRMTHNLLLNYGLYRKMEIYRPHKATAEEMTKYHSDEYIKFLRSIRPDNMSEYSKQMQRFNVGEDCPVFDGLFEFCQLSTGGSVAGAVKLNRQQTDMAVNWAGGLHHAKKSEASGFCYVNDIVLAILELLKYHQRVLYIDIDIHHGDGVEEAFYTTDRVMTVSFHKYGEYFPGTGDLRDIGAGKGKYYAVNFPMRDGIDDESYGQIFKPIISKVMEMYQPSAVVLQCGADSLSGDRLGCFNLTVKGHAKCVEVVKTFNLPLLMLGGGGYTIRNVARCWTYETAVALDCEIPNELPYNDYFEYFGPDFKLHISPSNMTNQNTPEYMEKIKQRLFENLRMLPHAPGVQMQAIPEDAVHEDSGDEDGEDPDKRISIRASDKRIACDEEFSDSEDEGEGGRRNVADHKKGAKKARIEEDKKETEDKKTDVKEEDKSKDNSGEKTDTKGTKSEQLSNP
Sequence of Histone deacetylase 3/Nuclear receptor corepressor 2 (HDAC3/NCoR2) (O15379 whole entry, the tested form may be a part): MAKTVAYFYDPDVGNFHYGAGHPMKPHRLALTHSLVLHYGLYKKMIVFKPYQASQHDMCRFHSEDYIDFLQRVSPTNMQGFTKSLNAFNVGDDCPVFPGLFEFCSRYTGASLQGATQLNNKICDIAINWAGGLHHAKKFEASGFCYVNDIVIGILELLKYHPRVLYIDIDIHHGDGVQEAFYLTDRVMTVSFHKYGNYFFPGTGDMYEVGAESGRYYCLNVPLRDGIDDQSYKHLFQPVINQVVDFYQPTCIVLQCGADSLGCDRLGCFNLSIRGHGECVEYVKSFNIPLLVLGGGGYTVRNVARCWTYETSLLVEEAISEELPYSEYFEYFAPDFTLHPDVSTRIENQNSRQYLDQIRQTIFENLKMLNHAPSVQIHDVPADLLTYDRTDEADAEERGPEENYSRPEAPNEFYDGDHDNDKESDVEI
Sequence of Histone deacetylase 3/Nuclear receptor corepressor 2 (HDAC3/NCoR2) (Q9Y618 whole entry, further chain, the tested form may be a part): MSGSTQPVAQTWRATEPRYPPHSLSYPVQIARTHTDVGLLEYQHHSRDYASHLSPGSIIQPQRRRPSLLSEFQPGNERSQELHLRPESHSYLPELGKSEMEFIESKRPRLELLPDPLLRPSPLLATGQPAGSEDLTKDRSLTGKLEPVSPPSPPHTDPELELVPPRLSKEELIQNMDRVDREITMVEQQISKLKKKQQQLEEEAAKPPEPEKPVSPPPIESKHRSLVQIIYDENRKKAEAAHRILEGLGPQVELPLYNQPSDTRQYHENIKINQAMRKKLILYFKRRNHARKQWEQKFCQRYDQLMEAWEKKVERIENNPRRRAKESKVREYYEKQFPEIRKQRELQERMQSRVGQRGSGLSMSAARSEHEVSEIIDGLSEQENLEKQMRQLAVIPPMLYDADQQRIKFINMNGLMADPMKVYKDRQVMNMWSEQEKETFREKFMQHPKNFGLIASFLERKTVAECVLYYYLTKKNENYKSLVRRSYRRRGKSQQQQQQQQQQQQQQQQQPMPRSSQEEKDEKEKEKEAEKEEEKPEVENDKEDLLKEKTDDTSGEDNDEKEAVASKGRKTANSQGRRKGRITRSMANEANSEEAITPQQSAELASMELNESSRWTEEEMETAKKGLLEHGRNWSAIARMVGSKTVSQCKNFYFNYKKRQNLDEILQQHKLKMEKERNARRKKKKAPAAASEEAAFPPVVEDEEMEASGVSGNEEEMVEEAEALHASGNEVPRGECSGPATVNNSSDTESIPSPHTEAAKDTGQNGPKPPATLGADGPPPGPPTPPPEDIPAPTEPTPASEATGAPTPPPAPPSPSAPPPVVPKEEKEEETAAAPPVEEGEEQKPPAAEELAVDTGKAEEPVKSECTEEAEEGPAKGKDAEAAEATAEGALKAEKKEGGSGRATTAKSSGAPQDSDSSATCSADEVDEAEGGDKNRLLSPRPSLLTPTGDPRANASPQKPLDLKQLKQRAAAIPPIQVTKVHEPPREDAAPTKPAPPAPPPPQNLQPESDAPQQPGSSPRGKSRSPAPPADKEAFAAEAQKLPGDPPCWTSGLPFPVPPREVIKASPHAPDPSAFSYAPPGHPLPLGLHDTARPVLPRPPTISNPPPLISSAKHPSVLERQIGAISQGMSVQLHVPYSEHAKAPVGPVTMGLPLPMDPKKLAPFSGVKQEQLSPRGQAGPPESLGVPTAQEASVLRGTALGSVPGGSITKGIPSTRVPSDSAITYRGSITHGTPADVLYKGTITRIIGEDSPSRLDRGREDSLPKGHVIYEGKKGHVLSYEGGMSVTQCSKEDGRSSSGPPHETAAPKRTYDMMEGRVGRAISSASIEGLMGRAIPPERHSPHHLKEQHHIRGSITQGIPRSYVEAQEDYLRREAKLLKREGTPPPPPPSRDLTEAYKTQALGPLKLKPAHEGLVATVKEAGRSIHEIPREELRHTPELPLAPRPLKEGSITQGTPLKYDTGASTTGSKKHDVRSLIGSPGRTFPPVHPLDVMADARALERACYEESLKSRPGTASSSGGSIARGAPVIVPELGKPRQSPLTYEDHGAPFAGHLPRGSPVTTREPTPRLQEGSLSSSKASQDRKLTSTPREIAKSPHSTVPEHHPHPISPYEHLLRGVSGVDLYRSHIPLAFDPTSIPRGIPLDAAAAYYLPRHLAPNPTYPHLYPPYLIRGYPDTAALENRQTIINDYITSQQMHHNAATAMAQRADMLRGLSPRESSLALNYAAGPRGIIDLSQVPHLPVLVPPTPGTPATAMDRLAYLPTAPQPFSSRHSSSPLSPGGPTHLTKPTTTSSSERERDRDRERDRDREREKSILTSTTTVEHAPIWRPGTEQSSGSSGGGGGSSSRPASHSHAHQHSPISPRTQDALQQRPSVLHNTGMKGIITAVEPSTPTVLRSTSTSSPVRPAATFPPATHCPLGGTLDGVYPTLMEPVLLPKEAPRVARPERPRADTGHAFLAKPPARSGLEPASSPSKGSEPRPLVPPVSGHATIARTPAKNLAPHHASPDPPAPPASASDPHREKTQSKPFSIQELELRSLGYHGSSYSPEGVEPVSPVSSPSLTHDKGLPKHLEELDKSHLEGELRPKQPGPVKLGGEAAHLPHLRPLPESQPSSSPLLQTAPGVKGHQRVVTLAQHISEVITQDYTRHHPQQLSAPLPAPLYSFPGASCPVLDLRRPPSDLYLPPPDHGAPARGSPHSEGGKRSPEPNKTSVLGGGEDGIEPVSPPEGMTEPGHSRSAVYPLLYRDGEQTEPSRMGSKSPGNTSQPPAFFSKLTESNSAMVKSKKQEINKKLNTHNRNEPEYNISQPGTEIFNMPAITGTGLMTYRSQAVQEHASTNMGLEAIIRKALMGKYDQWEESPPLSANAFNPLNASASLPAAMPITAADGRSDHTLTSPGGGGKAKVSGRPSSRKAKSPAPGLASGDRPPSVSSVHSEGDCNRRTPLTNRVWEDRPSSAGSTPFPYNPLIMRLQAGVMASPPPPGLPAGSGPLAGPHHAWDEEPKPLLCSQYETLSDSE
Sequence of Histone deacetylase 1 (Q13547 whole entry, the tested form may be a part): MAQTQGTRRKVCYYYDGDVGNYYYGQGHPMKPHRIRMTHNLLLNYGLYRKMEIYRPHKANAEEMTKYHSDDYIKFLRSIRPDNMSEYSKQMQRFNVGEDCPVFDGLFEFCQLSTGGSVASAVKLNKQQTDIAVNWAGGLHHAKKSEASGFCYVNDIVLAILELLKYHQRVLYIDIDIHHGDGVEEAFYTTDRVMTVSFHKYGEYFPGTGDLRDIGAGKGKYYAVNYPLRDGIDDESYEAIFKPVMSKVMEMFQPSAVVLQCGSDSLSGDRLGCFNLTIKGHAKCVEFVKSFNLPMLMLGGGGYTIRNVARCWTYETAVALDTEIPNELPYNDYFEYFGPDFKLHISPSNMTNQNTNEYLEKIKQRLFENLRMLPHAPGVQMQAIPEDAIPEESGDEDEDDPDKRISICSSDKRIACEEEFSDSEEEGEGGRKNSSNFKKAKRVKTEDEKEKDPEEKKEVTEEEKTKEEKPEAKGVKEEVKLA

Row | SMILES | IC50 [1] [nM] | IC50 [2] [nM] | IC50 [3] [nM] | IC50 (Histone deacetylase 1) [nM] | IC50 (Histone deacetylase 2) [nM] | IC50 [4] [nM] | IC50 (Histone deacetylase 8) [nM] | inhibition [5]
1 | CN(C)Cc1cn(Cc2ccc(C(=O)NO)cc2)c2ccccc12 | 5.01 | 3.98 | 158 | 1000 | 6310 | 631 | 398 | –
2 | Cc1c(C)n(Cc2ccc(C(=O)NO)cc2)c2ccccc12 | 316 | 631 | 31.6 | 2510 | 12600 | 3160 | 1580 | –
3 | CC(=O)N1CCc2c(c3ccccc3n2Cc2ccc(C(=O)NO)cc2)C1 | 501 | 2000 | 79.4 | – | – | – | – | –
4 | O=C(NO)c1ccc(Cn2c3c(c4ccccc42)CCCC3)cc1 | 1000 | 2510 | 63.1 | – | – | – | – | –
5 | O=C(NO)c1ccc(Cn2c3c(c4ccccc42)CSCC3)cc1 | 316 | 398 | 126 | – | – | – | – | –
6 | O=C(CCCCCCNC(=O)c1cnc(N(c2ccccc2)c2ccccc2)nc1)NO [RICOLINOSTAT] | 126 | 1580 | – | – | – | – | – | –
7 | CC(C)(C)c1cc2ccccc2n1Cc1ccc(C(=O)NO)cc1 | 5010 | > 39800 | 2000 | – | – | – | – | Active
8 | O=C(NO)c1ccc(Cn2c3c(c4ccccc42)COCC3)cc1 | 631 | 1000 | 20 | 1580 | 7940 | 1260 | 794 | –
9 | CN1CCc2c(n(Cc3ccc(C(=O)NO)cc3)c3ccccc23)C1 | 200 | 158 | 63.1 | 3160 | 25100 | 3980 | 3980 | –
10 | O=C(NO)c1ccc(Cn2c3ccccc3c3ccccc32)cc1 | 2000 | 3980 | 39.8 | – | – | – | – | –
11 | C#Cc1cccc(Nc2ncnc3cc(OC)c(OCCCCCCC(=O)NO)cc23)c1 [CUDC-101] | 126 | 398 | – | – | – | – | – | –
12 | COCCc1cn(Cc2ccc(C(=O)NO)cc2)c2ccccc12 | 126 | 200 | 63.1 | – | – | – | – | –
13 | CC(C)(C)OC(=O)Nc1ccc(-c2cc(C(=O)NCCCCCCC(=O)NO)no2)cc1 | 316 | 794 | – | – | – | – | – | –
14 | CC(C)(C)OC(=O)NCc1cn(Cc2ccc(C(=O)NO)cc2)c2ccccc12 | 158 | 251 | 79.4 | – | – | – | – | –
15 | CN(C)CCc1cn(Cc2ccc(C(=O)NO)cc2)c2ccccc12 | 20 | 25.1 | – | – | – | – | – | –

Next, values leading:

Row | IC50 [1] [nM] | IC50 [2] [nM] | IC50 [3] [nM] | IC50 (Histone deacetylase 1) [nM] | IC50 (Histone deacetylase 2) [nM] | IC50 [4] [nM] | IC50 (Histone deacetylase 8) [nM] | inhibition [5] | SMILES
16 | 10 | 39.8 | – | – | – | – | – | – | Cn1cc(CNCC2CCN(c3ncc(C(=O)NO)cn3)CC2)c2ccccc21 [QUISINOSTAT]
17 | 3.98 | 3.98 | 158 | 794 | 6310 | 398 | 316 | – | O=C(NO)c1ccc(Cn2cc(CN3CCCC3)c3ccccc32)cc1
18 | 79.4 | 200 | 31.6 | – | – | – | – | – | O=C(NO)c1ccc(Cn2cc(CCO)c3ccccc32)cc1
19 | 25.1 | 50.1 | 79.4 | 631 | 3160 | 501 | 398 | – | Cn1cncc1-c1cn(Cc2ccc(C(=O)NO)cc2)c2ccccc12
20 | 63.1 | 158 | 63.1 | – | – | – | – | – | O=C(NO)c1ccc(Cn2ccc3ccccc32)cc1
21 | 5.01 | 5.01 | 126 | 316 | 2000 | 158 | 398 | – | CN1CCCC1c1cn(Cc2ccc(C(=O)NO)cc2)c2ccccc12 (racemic)
22 | 79.4 | 316 | – | – | – | – | – | – | O=C(NO)c1ccc(CC(=O)N(CCO)c2ccccc2)cc1
23 | 20 | – | 126 | 1260 | 7940 | 794 | 794 | – | CN(C)Cc1nn(Cc2ccc(C(=O)NO)cc2)c2ccccc12
